According to ChEMBL document CHEMBL4334465, “SAR Studies on Aromatic Acylhydrazone-Based Inhibitors of Fungal Sphingolipid Synthesis as Next-Generation Antifungal Agents” (J Med Chem, 2019):
In brackets after ≈: the same amount, converted by molar mass.

Columns and labels:
Cryptococcus neoformans [1] = assay: Antifungal activity against Cryptococcus neoformans H99 measured after 24 to 72 hrs; format: functional; conditions: var grubii H99
How it was run: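 Modified CLSI broth microdilution with inoculum per M27A3. Compounds were serially diluted 32 to 0.03 μg/mL. Media: C. neoformans in HEPES-buffered YNB without amino acids (pH 7.0, 2% glucose); Candida strains in YNB without ammonium sulfate or amino acids plus 1% asparagine (pH 7.0, 2% glucose); A. fumigatus in RPMI (pH 7.0, 2% glucose).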

HepG2 = assay: Cytotoxicity against human HepG2 cells after 24 to 48 hrs by MTT assay; format: functional; conditions: read-out: LD50 (the source's name)
How it was run: (§1)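 A549 and HepG2 kept in DMEM with 10% FBS and 1% pen-strep. At passage 7, seeded at 10⁵ cells/well and allowed to adhere 14 h. Compound added at 0.03–128 μg/mL, untreated wells as controls. Incubation 37°C, 5% CO₂ for 24 or 48 h. MTT (5 mg/mL in PBS) added for 4 h, formazan dissolved in DMSO, OD570.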

Cryptococcus neoformans [2] = assay: Fungicidal activity against Cryptococcus neoformans H99 measured after 24 hrs by time-kill assay; format: functional, var grubii H99
How it was run: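 Overnight C. neoformans washed in PBS and resuspended in HEPES-buffered YNB, pH 7.4. 2 × 10⁴ cells exposed to a range of drug concentrations in 10 mL with 0.5% DMSO final, at 37°C, 5% CO₂, shaking at 200 rpm. Aliquots sampled over 96 h, diluted and plated on YPD; CFU counted after 48 h at 30°C.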

[3] = Selectivity index, ratio of LD50 for human A549 cells to MIC80 for Cryptococcus neoformans H99; format: toxicity; conditions: read-out: Selectivity Index
How it was run: (§2)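 SI = LD₅₀/MIC₈₀. Cytotoxicity: A549 or HepG2 cells (DMEM, 10% FBS, passage 7, 10⁵ cells/well) adhered 14 h, then exposed to 0.03–128 μg/mL for 24 or 48 h at 37°C, 5% CO₂; MTT 4 h, formazan dissolved in DMSO, read at 570 nm. MIC₈₀ against C. neoformans from broth microdilution in HEPES-buffered YNB, pH 7.0.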

A549 = assay: Cytotoxicity against human A549 cells after 24 to 48 hrs by MTT assay; format: functional; conditions: read-out: LD50 (the source's name); how it was run: as §1
[4] = Selectivity index, ratio of LD50 for human HepG2 cells to MIC80 for Cryptococcus neoformans H99; format: toxicity; conditions: read-out: Selectivity Index; how it was run: as §2

| SMILES | MIC80 (Cryptococcus neoformans [1]) [µg/mL] | CC50 (HepG2) [µg/mL] | MFC100 (Cryptococcus neoformans [2]) [µg/mL] | selectivity ratio [3] | CC50 (A549) [µg/mL] | selectivity ratio [4] |
| --- | --- | --- | --- | --- | --- | --- |
| Cc1ccccc1-c1nnc(-c2cc(Br)ccc2O)o1 | > 16 |  |  |  |  |  |
| Cc1ccccc1C(=O)N/N=C/c1cc(C(F)(F)F)ccc1O | 8 (≈ 24.8 µM) |  |  |  |  |  |
| Cc1ccc(O)c(/C=N/NC(=O)c2cc(Br)cc(Br)c2)c1 | 0.5 (≈ 1.21 µM) | 16 (≈ 38.8 µM) | 1 (≈ 2.43 µM) | 64 | 32 (≈ 77.7 µM) | 32 |
| O=C(N/N=C/c1cc(OC(F)(F)F)ccc1O)c1ccc(Br)cc1Br | 0.25 (≈ 0.519 µM) | 64 (≈ 133 µM) | 2 (≈ 4.15 µM) | 128 | 32 (≈ 66.4 µM) | 256 |
| O=C(N/N=C/c1cc(Cl)cc(Cl)c1O)c1cc(Br)ccc1Br | 0.5 (≈ 1.07 µM) | 32 (≈ 68.5 µM) | 0.25 (≈ 0.535 µM) | 64 | 32 (≈ 68.5 µM) | 64 |
| O=C(N/N=C/c1cc(Cl)cc(Cl)c1O)c1cc(Br)cc(Br)c1 | 0.5 (≈ 1.07 µM) | 64 (≈ 137 µM) | 0.5 (≈ 1.07 µM) | 128 | 64 (≈ 137 µM) | 128 |
| CN(C)c1ccc(C(=O)N/N=C/c2c(O)ccc3ccccc23)cc1 | 0.5 (≈ 1.5 µM) | 16 (≈ 48 µM) | 2 (≈ 6 µM) | 64 | 32 (≈ 96 µM) |  |
| O=C(N/N=C/c1cc(Br)cc(Br)c1O)c1ccc(F)cc1 | 0.12 (≈ 0.288 µM) | 32 (≈ 76.9 µM) | 0.25 (≈ 0.601 µM) | 267 | 32 (≈ 76.9 µM) | 267 |
| O=C(N/N=C/c1cc(Br)ccc1O)c1cccc(OC(F)F)c1 | 0.12 (≈ 0.312 µM) | 64 (≈ 166 µM) | 1 (≈ 2.6 µM) | 66.6 | 8 (≈ 20.8 µM) | 533 |
| Cc1ccccc1C(=O)N/N=C/c1cc(C#N)ccc1O | 4 (≈ 14.3 µM) |  |  |  |  |  |
| O=C(N/N=C/c1ccc(Br)cc1O)c1ccc(OC(F)F)cc1 | 0.12 (≈ 0.312 µM) | 32 (≈ 83.1 µM) | 1 (≈ 2.6 µM) | 267 | 32 (≈ 83.1 µM) | 267 |

Second part, led by results:

| MIC80 (Cryptococcus neoformans [1]) [µg/mL] | SMILES | CC50 (HepG2) [µg/mL] | MFC100 (Cryptococcus neoformans [2]) [µg/mL] | selectivity ratio [3] | CC50 (A549) [µg/mL] | selectivity ratio [4] |
| --- | --- | --- | --- | --- | --- | --- |
| 4 (≈ 12 µM) | Nc1ccc(C(=O)N/N=C/c2ccc(Br)cc2O)cc1 |  |  |  |  |  |
| > 16 | Cc1ccc(O)c(/C=N/NC(=O)c2cccc(Br)c2Br)c1 |  |  |  |  |  |
| > 16 | C/C(=N\NC(=O)c1cc(Br)ccc1Br)c1cc(Br)cc(Br)c1O |  |  |  |  |  |
| > 16 | C/C(=N\NC(=O)c1cc(Br)ccc1Br)c1cc(Br)ccc1O |  |  |  |  |  |
| > 16 | O=C(c1ccc(Br)cc1)n1ccc(-c2cc(Br)cc(Br)c2O)n1 |  |  |  |  |  |
| 4 (≈ 8.3 µM) | O=C(N/N=C/c1cc(Br)cc(Br)c1O)c1cccc(OC(F)(F)F)c1 |  |  |  |  |  |
| > 16 | CN(/N=C/c1cc(Br)cc(Br)c1O)C(=O)c1ccc(Br)cc1 |  |  |  |  |  |
| 8 (≈ 18.9 µM) | N#Cc1ccc(O)c(/C=N/NC(=O)c2ccc(Br)cc2Br)c1 |  |  |  |  |  |
| > 16 | O=C(N/N=C/c1c(O)ccc2ccccc12)c1cccc(Br)c1Br |  |  |  |  |  |
| > 16 | C/C(=N\NC(=O)c1ccc(Br)cc1Br)c1cc(Br)ccc1O |  |  |  |  |  |
| > 16 | O=C(N/N=C/c1cc(Br)cc(Br)c1O)c1cc(Br)cc(Br)c1 |  |  |  |  |  |
| > 16 | O=C(N/N=C/c1cc(Br)ccc1O)c1cccc(C(=O)N/N=C/c2cc(Br)ccc2O)c1 |  |  |  |  |  |
